This is a sample that favours compounds with a hit; in the whole collection about 3.1% have one here.
rCAG binder-1: binders of r(CAG) RNA repeats, primary screen, biochemical, fluorescence; 370,000 tested, 1.3% active; r(CAG) RNA repeat, TO-PRO-1 dye displacement fluorescence; inhibition, % at 3 µM; AID 651821, 2012;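 active means inhibition above the plate cutoff, the mean of all test compounds on that plate plus 3 SD, cut at about 35% in these data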;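 further: 0% = DMSO alone and 100% = 100 µM mitoxantrone as full dye displacement; higher means more dye released from RNA so lower well fluorescence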
CSN inh: inhibitors of CSN-mediated cullin deneddylation, primary screen, biochemical, fluorescence polarization, uHTS; AID 651999, 2013; inhibition, % at 12.5 µM; Purified CSN, SCF-Nedd8-OG deneddylation; COP9 signalosome complex subunit 5 (Homo sapiens), Q92905; 360,000 tested, 0.38% active;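 active means pattern-corrected inhibition above about 35%, with an unprinted fluorescence ratio check between 0.5 and 1.5, limit read from the data, passing the limit was not always enough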;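 further: 0% = enzyme with substrate and 100% = substrate without enzyme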
Target sequence (Q92905 whole entry, looked up, one chain of several): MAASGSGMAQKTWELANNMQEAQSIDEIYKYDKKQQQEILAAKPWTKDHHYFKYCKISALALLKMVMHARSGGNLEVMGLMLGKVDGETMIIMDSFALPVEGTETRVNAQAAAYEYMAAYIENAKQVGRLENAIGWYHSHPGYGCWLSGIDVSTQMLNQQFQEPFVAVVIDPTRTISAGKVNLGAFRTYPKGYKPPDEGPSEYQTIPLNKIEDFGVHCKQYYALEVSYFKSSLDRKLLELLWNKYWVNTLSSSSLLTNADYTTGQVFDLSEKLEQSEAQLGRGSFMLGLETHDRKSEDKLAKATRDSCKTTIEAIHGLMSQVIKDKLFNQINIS
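Assay system: purified human Csn5 enzyme expressed in HEK293T cells; measure: % inhibition; also added: SCFSkp2-Nedd8OG substrate at 10 nM final; technique: fluorescence polarization; times: reaction 90 min, room temperature; medium: Tris buffer pH 7.5, NaCl, DTT, Tween-20, trehalose, ovalbumin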
LEDGF integ inh: blockers of LEDGF/p75-dependent integrase strand transfer – biochemical, TR-FRET, high throughput, primary screen; 370,000 tested, 0.64% active; inhibition, % at 3.7 µM; TR-FRET IN-LEDGF/p75 DNA integration, Eu/Cy5; AID 743269, 2014;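 active means inhibition above the screen-wide mean plus 3 SD, cut at about 13% in these data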;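 further: signal is the Cy5 over europium emission ratio at 671 and 618 nm; 0% = plate median of compound wells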
ATG4B inh: ATG4B protease inhibitors, primary screen, biochemical, fluorescence, uHTS; ATG4B cleavage of LC3-PLA2, NBD-HPC fluorescence, 1 h; AID 504462, 2011; inhibition, % at 8.33 µM; 340,000 tested, 0.51% active; in the data active means inhibition above about 40%
MBD2 DNA inh: inhibitors of MBD2 binding to methylated DNA, primary screen, biochemical, TR-FRET, DNA-binding domain, human. Methyl-CpG-binding domain protein 2 (Homo sapiens), Q9UBB5. MBD2 binding to methylated oligonucleotide. inhibition, % at 4.4 µM. 370,000 tested, 0.31% active. AID 686964, 2013; in the data active means inhibition above about 13%
Target sequence (Q9UBB5 whole entry, looked up, the tested form may be a part): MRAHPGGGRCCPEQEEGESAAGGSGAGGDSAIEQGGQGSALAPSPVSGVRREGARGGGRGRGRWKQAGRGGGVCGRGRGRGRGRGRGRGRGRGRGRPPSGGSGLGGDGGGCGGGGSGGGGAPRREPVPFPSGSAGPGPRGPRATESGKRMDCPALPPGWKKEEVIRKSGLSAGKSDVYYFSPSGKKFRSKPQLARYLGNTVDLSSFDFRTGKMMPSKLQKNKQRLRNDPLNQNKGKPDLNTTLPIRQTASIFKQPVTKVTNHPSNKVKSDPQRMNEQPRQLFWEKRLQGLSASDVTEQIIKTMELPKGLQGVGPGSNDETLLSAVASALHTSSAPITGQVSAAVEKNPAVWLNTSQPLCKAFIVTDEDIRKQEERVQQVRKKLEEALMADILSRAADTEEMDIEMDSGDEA
UHRF1 MBD2 ctr: UHRF1 methylated DNA binding inhibitors, primary screen, counter-screen for MBD2 inhibitor project, biochemical, TR-FRET, human UHRF1, single concentration. 370,000 tested, 0.75% active. E3 ubiquitin-protein ligase UHRF1 (Homo sapiens), Q96T88. UHRF1 binding to methylated oligo. inhibition, % at 4.4 µM; in the data active means inhibition above about 21%;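 further: UHRF1 SRA domain binding a hemimethylated CpG hairpin DNA probe; 0% = median of test compound wells and 100% = reference inhibitor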
rCAG bind conf: small molecules binding CAG repeat RNA – biochemical, fluorescence, confirmation. shares compounds with rCAG binder-1. r(CAG) RNA repeat, TO-PRO-1 dye displacement fluorescence. inhibition, % at 3 µM. 4,300 tested, 70% active. AID 652065, 2013;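 active means inhibition above a per-plate cutoff, the mean inhibition of sample wells plus 3 SD, cut at about 35% in these data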;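 further: loss of TO-PRO-1 fluorescence as compound displaces dye from 1x1 AA loop RNA; 0% = DMSO only wells and 100% = 100 µM mitoxantrone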
dCAG dye counter: displacement of TO-PRO-1 from CAG DNA duplex, counter-screen for rCAG RNA repeat binder project, biochemical, fluorescence, TO-PRO-1 dye, d(CAG) DNA oligo; inhibition, % at 3 µM; d(CAG) DNA oligo TO-PRO-1 dye displacement; 4,300 tested, 94% active; shares compounds with rCAG binder-1; AID 652068, 2013;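 active means inhibition above its plate's cutoff, the mean test-well inhibition plus 3 SD, cut at about 4.8% in these data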;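 further: 0% = DNA dye mix with DMSO and 100% = 100 µM mitoxantrone; hits displace the dye from DNA and so lower well fluorescence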
DNA CAG DR: inhibitors of DNA CAG/GTC TO-PRO-1 complex, dose response, counter-screen for rCAG RNA repeat binder project, biochemical, fluorescence, TO-PRO-1 dye. shares compounds with rCAG binder-1. DNA CAG/GTC duplex TO-PRO-1 dye displacement fluorescence. IC50, µM. 250 tested, 20% active. AID 686960, 2013; in the data active means IC50 below about 10 µM
dCAG DNA bind: TO-PRO-1 dye complex inhibitors on d(CAG) DNA, dose response, counter-screen, biochemical, fluorescence, late stage; 30 tested, 80% active; shares compounds with rCAG binder-1; d(CAG) DNA duplex TO-PRO-1 dye displacement; IC50, µM; AID 720649, 2013
rCAG binder-2: molecules binding r(CAG) RNA repeats, late stage dose response, late-stage follow-up, biochemical, fluorescence, dose response, powder samples | 30 tested, 100% active | IC50, µM | shares compounds with rCAG binder-1 | AID 720651, 2013 | r(CAG) RNA TO-PRO-1 dye displacement
* marks the source's active call; other numbers are inactive results; i = inactive; x = no result given. Unless noted, how the calls were made is not given here.

SMILES	rCAG binder-1	CSN inh	LEDGF integ inh	ATG4B inh	MBD2 DNA inh	UHRF1 MBD2 ctr	rCAG bind conf	dCAG dye counter	others
COC(=O)[C@@H]1C[C@@]2(c3ccccc3)c3ccccc3N(S(=O)(=O)c3ccccc3)[C@H]2N1C(=O)CNC1CCCCC1	6.4	x	0.3	x	1.6	-2.7	x	x
CCCCNS(=O)(=O)CC1NCc2cc(OC)ccc21 (stereo unspecified)	5.8	x	1.8	x	-10.4	-6.3	x	x
Cc1ccc(S(=O)(=O)N2[C@@H](c3ccc(Cl)cc3)C(C(=O)O)=CC[C@H]2c2cccs2)cc1	67.2*	2.6	-2.5	-3.0	-3.7	-0.7	54.0*	16.6*
O=C(O)c1ccccc1-c1nc(-c2ccccc2)c(-c2ccccc2)[nH]1	1.9	-0.3	-2.9	2.6	-5.9	1.2	x	x
O=C(/C=C/c1cn(-c2ccccc2)nc1-c1ccccc1)Nc1ccc(C(=O)O)cc1	44.2*	-4.0	-0.3	10.0	-4.7	-0.4	72.9*	34.2*	DNA CAG DR=7.72*;dCAG DNA bind=i;rCAG binder-2=6.78*
O=C(Nc1ccc(S(=O)(=O)Nc2nccs2)cc1)/C(=C/c1ccccc1Cl)NC(=O)c1ccccc1	77.9*	7.5	0.0	-6.7	-6.4	0.0	67.7*	34.6*
COc1ccc2cc(C(=O)NCc3ccco3)c(=O)oc2c1	-0.7	-0.1	3.2	-2.8	0.1	-11.9	x	x
N#Cc1c(N)[nH]c(=S)c(C#N)c1-c1ccccc1	5.3	0.9	-1.3	3.0	-3.5	5.4	x	x
Cc1ccc(S(=O)(=O)N2[C@@H](c3ccc(Br)cc3)C(C(=O)O)=CC[C@H]2c2cccs2)cc1	74.5*	6.8	-1.4	7.5	-0.5	-0.1	65.8*	28.8*
Cc1c(CCC(=O)N[C@@H](C)C(=O)O)c(=O)oc2cc3oc4c(c3cc12)CCCC4	28.4	0.0	-0.1	0.8	3.1	0.5	x	x
Cc1ccc(S(=O)(=O)N2[C@@H](c3cccc(Cl)c3)C(C(=O)O)=CC[C@H]2c2cccs2)cc1	58.3*	5.6	-0.4	-4.4	2.4	1.2	50.5*	15.0*
O=S(=O)(Nc1ncccn1)c1ccc(NC(=S)NCCc2ccc(Cl)cc2)cc1	38.4*	6.0	1.0	-4.9	0.7	1.1	10.1	1.8
COc1ccc([C@H]2OC(=O)C[C@@H]2C(=O)N2CCN(c3ccccc3F)CC2)cc1OC	1.6	x	-3.7	x	1.7	1.9	x	x
COc1ccc(OC)c(/C=N\Nc2nccs2)c1	9.7	4.6	-1.5	3.1	2.7	-4.8	x	x
COc1cccc(NC(=S)/C(=C(\[O-])c2ccc(OC(F)F)cc2)[n+]2ccccc2)c1	3.3	6.8	-1.2	-6.8	-2.7	-7.2	x	x
CCOc1ccc(-c2csc(NC(=O)CSCC(=O)O)n2)c2ccccc12	62.8*	5.6	3.2	17.9	-4.0	-4.7	69.7*	24.6*	DNA CAG DR=i;dCAG DNA bind=5.49*;rCAG binder-2=1.67*
CC(C)(C)c1ccc(-c2c(C(=O)O)c(C(=O)O)c3n2CSC3)cc1	49.4*	16.6	7.7	9.7	0.1	1.0	40.6*	8.4*
CCCOc1ccc(-c2csc3ncn(Cc4ccc(C(=O)O)cc4)c(=O)c23)cc1	51.3*	5.6	1.6	-3.9	4.6	-0.6	39.6*	11.1*
C[C@H]1[C@@H](OC(=O)Nc2ccc(C#N)cc2)CC[C@@]23CCCN2C(=O)CCC[C@@H]13	x	x	-0.9	x	-0.3	-1.7	x	x
O=C(CN1CCCc2ccccc21)NCc1ccccc1F	5.2	x	-0.2	x	3.5	-2.9	x	x
Cc1ccc(S(=O)(=O)N(CCc2ccccc2)CC(=O)N2CCOCC2)cc1	2.4	x	-1.5	x	-1.7	1.8	x	x
CCOC(=O)C1=C(c2ccccc2)N=c2s/c(=C\c3ccc(O)cc3)c(=O)n2C1c1cccs1 (stereo unspecified)	37.0*	45.4*	2.4	29.6	1.4	-5.2	35.8*	19.9*
O=C(NC1CCCCN(Cc2cccc(Cl)c2)C1=O)c1ccc(COc2ccccc2)cc1 (stereo unspecified)	3.6	x	-1.6	x	-2.5	1.2	x	x
C=CCNC(=O)c1onc(CSc2cccc3ccccc23)c1C(=O)O	40.4*	3.2	5.1	-5.7	-2.1	-2.3	29.1	5.2*
O=S(=O)(Nc1cccc2c1ccc1cccn12)c1cccs1	38.3*	21.6	3.7	9.2	0.8	-1.8	32.3	12.8*
SMILES	rCAG binder-1	CSN inh	LEDGF integ inh	ATG4B inh	MBD2 DNA inh	UHRF1 MBD2 ctr	rCAG bind conf	dCAG dye counter	others
Cc1cc(OCC(=O)NC(Cc2ccc(Cl)cc2)C(=O)O)c2c(C)cc(=O)oc2c1 (stereo unspecified)	21.5	-0.5	-1.8	-22.1	-1.9	0.7	x	x
O=C(NC(NC(=S)Nc1c(Cl)cccc1Cl)C(Cl)(Cl)Cl)c1cccc([N+](=O)[O-])c1 (stereo unspecified)	46.7*	2.0	0.6	1.4	0.2	-0.2	36.0*	15.7*
Cc1ccc(NC(=S)NNC(=O)c2ccc(N3CCOCC3)c([N+](=O)[O-])c2)cc1C	58.1*	-6.9	0.4	-3.2	-6.9	-8.4	60.9*	25.8*
COC(=O)c1cc(S(=O)(=O)N2CCN(C(C)=O)CC2)cn1C	2.8	x	3.4	x	-0.1	0.3	x	x
CC(C)N1CCCCC(NC(=O)c2c(F)cccc2F)C1=O (stereo unspecified)	-0.2	x	3.3	x	-7.1	-2.5	x	x
CC(C)(C)C(=O)O[C@@H]1CCC[C@@]2(C(=O)N(Cc3ccccc3)c3ccccc32)[C@H]1NC(=O)CCc1ccccc1	3.1	x	2.6	x	-7.2	-2.3	x	x
CCN(c1ccccc1)S(=O)(=O)c1cc(NC(=O)CSc2n[nH]c(=O)[nH]c2=O)ccc1Cl	47.9*	-2.0	1.3	-11.0	6.8	2.6	32.4	14.5*

Screening results from PubChem BioAssay.
